Experimental data as given in publication PMC6403082 (International Journal of Neuropsychopharmacology, 2018).
Read-outs that look alike come from different tables or passages of the source. Peptide text beside a SMILES is read from it.

What was measured:
[1] = tested on: NMDAR in rat primary cortical neurons; assay: Intracellular Ca2+ influx; assay type: cell-based; settings: for EC50: rat primary cortical neurons; for Effect on 10 μM NMDA-induced calcium response: 300 μM 7-CK or 10 μM MDL
[2] = target: mutant NR1-NR2B receptors (NR1 F484A/T518L) (Homo sapiens, UniProt Q05586+Q13224, F484A/T518L); assay: [3H] MK-801 binding at glycine-site mutant NR1-NR2B; assay type: biochemical; settings: NR1 F484A/T518L loss-of-function glycine-site mutant vs wild-type NR1-NR2B
In short: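 Crude membranes from transiently transfected HEK cells (NR1-NR2B, wild-type or NR1 F484A/T518L glycine-site mutant), washed in 10 mM Tris·acetate pH 7.4, homogenised, pelleted at 51 500 × g, all at 4°C. […] Then […] [3H] MK-801 (22.5 Ci/mmol) added for 15 min (nonequilibrium), and filtered. n = 18, 2-tailed t test.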

[3] = target: mutant NR2B (R393E) NMDAR in HEK293 cells (Homo sapiens, UniProt Q05586+Q13224, R393E); assay: Intracellular calcium response in HEK cells, NR2B R393E; assay type: cell-based
[4] = mPFC microdialysis of rapastinel; assay type: in vivo; settings: rat, sc
In short: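 Freely moving rats had guide cannulae implanted in mPFC (AP +3.2, L +0.5, V −1.5 mm from bregma/dura). After 7 days of recovery, a probe was inserted (3-mm membrane, 50 kDa cutoff) and perfused with aCSF at 1 μL/min (148 NaCl, 4 KCl, 0.8 MgCl2, 1.4 CaCl2, 1.2 Na2HPO4, 0.3 NaH2PO4 mM; pH 7.2). Test compound was given s.c. in sterile saline.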

NMDA, PCP = assay: Radioligand displacement, NMDA PCP site; assay type: binding; settings: 30 μM test compound
NMDA, MK-801 = assay: Radioligand displacement, NMDA MK-801 site; assay type: binding; settings: 30 μM test compound; inhibition >50% considered meaningful
NMDA, glutamate = assay: Radioligand displacement, NMDA glutamate site; assay type: binding; settings: 30 μM test compound
NMDA, polyamine = assay: Radioligand displacement, NMDA polyamine site; assay type: binding; settings: 30 μM test compound
NMDA, glycine = NMDA, glycine (Homo sapiens, UniProt Q05586); assay: Radioligand displacement, NMDA glycine site; assay type: binding; settings: 30 μM test compound
[5] = tested on: NMDAR current in rat cortical slices; settings: 100 μM 7-CK; ref Kemp et al., 1988; cited from earlier work

Sequence of mutant NR1-NR2B receptors (NR1 F484A/T518L) (Q13224 27-1484, other chains not shown): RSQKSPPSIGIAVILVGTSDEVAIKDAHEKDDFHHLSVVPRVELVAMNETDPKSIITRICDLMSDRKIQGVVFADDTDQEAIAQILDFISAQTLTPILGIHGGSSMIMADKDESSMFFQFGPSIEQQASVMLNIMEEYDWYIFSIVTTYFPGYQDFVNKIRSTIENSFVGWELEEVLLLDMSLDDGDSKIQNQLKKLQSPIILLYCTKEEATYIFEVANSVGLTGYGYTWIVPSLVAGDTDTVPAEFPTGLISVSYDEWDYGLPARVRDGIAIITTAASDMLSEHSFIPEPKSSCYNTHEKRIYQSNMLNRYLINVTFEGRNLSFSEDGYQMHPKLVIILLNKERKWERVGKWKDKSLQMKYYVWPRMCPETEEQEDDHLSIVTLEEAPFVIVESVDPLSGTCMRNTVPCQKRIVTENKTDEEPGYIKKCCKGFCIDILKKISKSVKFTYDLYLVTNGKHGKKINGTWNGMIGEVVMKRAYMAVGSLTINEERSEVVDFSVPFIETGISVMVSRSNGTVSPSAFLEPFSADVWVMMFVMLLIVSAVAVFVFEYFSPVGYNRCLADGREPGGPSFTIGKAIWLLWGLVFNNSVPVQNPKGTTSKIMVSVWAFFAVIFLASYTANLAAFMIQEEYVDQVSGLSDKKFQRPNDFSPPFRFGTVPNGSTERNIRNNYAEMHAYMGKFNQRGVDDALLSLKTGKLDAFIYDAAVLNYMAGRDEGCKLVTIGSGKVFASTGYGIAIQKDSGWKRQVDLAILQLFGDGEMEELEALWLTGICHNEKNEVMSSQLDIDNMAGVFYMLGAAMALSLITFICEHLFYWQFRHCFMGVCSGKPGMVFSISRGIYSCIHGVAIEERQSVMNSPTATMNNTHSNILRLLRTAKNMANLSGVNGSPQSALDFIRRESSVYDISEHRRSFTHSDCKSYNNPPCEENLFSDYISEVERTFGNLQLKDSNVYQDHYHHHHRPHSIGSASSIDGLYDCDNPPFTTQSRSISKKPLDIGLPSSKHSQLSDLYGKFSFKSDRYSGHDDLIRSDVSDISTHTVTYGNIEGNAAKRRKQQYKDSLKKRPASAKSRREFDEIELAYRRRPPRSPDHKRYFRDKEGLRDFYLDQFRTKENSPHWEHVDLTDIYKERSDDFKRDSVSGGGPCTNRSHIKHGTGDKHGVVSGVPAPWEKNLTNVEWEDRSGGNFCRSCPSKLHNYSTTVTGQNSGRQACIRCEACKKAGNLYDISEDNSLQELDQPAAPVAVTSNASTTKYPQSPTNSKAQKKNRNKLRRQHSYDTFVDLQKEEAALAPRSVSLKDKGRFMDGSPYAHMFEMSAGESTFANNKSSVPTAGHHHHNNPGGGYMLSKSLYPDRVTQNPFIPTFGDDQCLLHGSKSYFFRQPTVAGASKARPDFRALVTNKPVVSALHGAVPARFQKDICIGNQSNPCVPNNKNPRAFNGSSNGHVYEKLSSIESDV
Sequence of mutant NR2B (R393E) NMDAR in HEK293 cells (Q13224 27-1484 R393E, other chains not shown): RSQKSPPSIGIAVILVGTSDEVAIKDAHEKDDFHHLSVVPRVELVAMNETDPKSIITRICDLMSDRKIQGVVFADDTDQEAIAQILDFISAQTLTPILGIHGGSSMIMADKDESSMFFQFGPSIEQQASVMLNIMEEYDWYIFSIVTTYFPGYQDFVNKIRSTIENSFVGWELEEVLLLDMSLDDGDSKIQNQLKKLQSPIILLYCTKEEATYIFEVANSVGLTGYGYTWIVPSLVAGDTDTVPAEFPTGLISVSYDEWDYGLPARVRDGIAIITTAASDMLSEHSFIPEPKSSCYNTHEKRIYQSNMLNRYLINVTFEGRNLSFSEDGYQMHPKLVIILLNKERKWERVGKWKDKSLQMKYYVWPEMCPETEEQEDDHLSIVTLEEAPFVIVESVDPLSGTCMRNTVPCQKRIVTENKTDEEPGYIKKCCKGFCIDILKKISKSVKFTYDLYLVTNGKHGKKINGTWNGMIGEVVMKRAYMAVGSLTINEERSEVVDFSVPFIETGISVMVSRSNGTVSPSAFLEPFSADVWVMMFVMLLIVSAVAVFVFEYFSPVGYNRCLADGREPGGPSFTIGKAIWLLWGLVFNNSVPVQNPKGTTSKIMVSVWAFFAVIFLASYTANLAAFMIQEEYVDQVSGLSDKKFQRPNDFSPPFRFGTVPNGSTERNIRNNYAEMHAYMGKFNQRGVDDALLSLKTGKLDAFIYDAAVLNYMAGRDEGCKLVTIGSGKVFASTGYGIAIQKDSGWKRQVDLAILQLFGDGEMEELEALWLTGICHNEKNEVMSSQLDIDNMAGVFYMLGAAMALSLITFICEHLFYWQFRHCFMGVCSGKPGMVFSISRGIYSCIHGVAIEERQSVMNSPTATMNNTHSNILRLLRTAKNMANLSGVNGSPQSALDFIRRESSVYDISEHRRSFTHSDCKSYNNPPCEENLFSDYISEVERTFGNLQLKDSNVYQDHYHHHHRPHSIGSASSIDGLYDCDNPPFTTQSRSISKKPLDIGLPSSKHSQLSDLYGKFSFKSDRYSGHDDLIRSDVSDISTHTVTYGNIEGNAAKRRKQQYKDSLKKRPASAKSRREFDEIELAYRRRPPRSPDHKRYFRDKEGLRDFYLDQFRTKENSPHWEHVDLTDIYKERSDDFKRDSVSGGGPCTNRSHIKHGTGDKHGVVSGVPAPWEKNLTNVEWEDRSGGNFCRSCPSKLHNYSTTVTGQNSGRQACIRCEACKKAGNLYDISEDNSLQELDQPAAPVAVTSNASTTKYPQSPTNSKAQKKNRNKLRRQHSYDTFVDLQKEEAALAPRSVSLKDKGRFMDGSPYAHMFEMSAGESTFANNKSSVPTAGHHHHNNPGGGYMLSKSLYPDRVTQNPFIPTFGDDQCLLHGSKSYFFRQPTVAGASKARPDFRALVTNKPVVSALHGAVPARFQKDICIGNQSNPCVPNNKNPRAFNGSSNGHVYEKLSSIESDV

## N[C@H](CCCP(=O)(O)O)C(=O)O [(2R)-amino-5-phosphonopentanoate]
[1]; 100 μM co-infused
  Effect on calcium response to NMDA + rapastinel + 7-CK: inhibited the calcium response

## N[C@H](CO)C(=O)O [D-serine]
[1]; read-out: EC50, [Ca2+]i mobilization (D-serine)
  EC50: 290 nM

## NCC(=O)O [Glycine, glycine]
[2]
  Enhancement of [3H] MK-801 binding at mutant receptors: failed to enhance

## N[C@@H](CCC(=O)O)C(=O)O [glutamate]
[3]
  Receptor activation, % of 1 μM glutamate, mutated NR2B (R393E): 22.6 ± 1.2%

## O=C(O)/C(=C/c1c(C(=O)O)[nH]c2cc(Cl)cc(Cl)c12)c1ccccc1 [MDL]
[1]; 10 μM MDL, n = 5
  Block of NMDAR activation by 10 μM NMDA and 100 μM D-serine: −98.5 ± 0.2%
[1]
  Effect on 10 μM NMDA-induced calcium response: completely abolished

## C[C@@H](O)[C@H](N)C(=O)N1CCC[C@H]1C(=O)N1CCC[C@H]1C(=O)N[C@H](C(N)=O)[C@@H](C)O [Rapastinel] (H-TPPT-NH2)
[4]; brain (mPFC) microdialysate, 10 mg/kg
  level at time molar: ~30 nM
[4]; in vivo
  Tmax: ~20 min
  half-life: ~20 min

## CN[C@]1(c2ccccc2Cl)CCCCC1=O [S-ketamine]
NMDA, PCP
  NMDA, PCP (%) radioligand displacement: 84%
NMDA, MK-801
  NMDA, MK-801(%) radioligand displacement: 98%
NMDA, glutamate
  NMDA, glutamate (%) radioligand displacement: −6%
NMDA, polyamine
  NMDA, polyamine (%) radioligand displacement: −17%
[1]; read-out: IC50, inhibition of NMDAR-mediated [Ca2+]i accumulation
  IC50: ~1000 nM
NMDA, glycine
  NMDA, glycine (%) radioligand displacement: 0%

## CN[C@@]1(c2ccccc2Cl)CCCCC1=O [R-ketamine]
NMDA, PCP
  NMDA, PCP (%) radioligand displacement: 88%
NMDA, MK-801
  NMDA, MK-801(%) radioligand displacement: 89%
NMDA, glutamate
  NMDA, glutamate (%) radioligand displacement: 6%
NMDA, polyamine
  NMDA, polyamine (%) radioligand displacement: 1%
NMDA, glycine
  NMDA, glycine (%) radioligand displacement: −5%

## O=C(O)c1cc(O)c2ccc(Cl)cc2n1 [7-CK, 7-chlorokynurenic acid]
[5]
  Effect on NMDAR current in rat cortical slices: completely blocked
[1]
  Effect on 10 μM NMDA-induced calcium response: completely abolished

## CN[C@H](CC(=O)O)C(=O)O [NMDA, N-methyl-D-aspartate]
[1]; read-out: EC50, [Ca2+]i mobilization (NMDA)
  EC50: 2800 nM

## CNC1(c2ccccc2Cl)CCCCC1=O (racemic) [(R,S)-ketamine]
NMDA, PCP
  NMDA, PCP (%) radioligand displacement: 94%
NMDA, MK-801
  NMDA, MK-801(%) radioligand displacement: 96%
NMDA, glutamate
  NMDA, glutamate (%) radioligand displacement: −5%
NMDA, polyamine
  NMDA, polyamine (%) radioligand displacement: −16%
NMDA, glycine
  NMDA, glycine (%) radioligand displacement: 17%
